This note sets out measurements from PubChem BioAssay AID1665 (Sanford-Burnham Center for Chemical Genomics, 2009).

The structures appear in SMILES notation. The whole screen tested about 190,000 compounds, of which about 590 (0.31%) were called active. The sample holds actives, similar compounds and a random draw of the others, so the mix is not that of the screen.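 How the source made its calls: active means nuclear translocation activity above 50% at 5 µM, with a well cell count of 50 or more; inconclusive means wells under 50 cells across six images, flagged as toxic; inactive means the rest.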

The assay can be described thus: modulators of beta-catenin nuclear translocation, primary screen, imaging, HeLa cells, immunofluorescence, high-content (AID 1665).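 On nuclear translocation activity: per-cell ratio of nuclear to cytoplasmic median beta-catenin stain intensity; plate controls were DMSO negative control for no effect and GSK-3 inhibitor IX positive control for full effect.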 As to conditions: at 5 µM; cell count: measured here: cell count, cytotoxicity flag; nuclear translocation activity: stronger effect = higher value. The essentials: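 Technique: fluorescence imaging of beta-catenin antibody stain plus DAPI / Material: human HeLa cell line / Incubation: compound treatment 24 h, 37°C, 5% CO2 / Read-out basis: % activation of per-cell nuclear versus cytoplasmic median beta-catenin signal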
For `O=C(c1c(Cl)cccc1Cl)N1CCN(c2cccc3[nH]ccc23)CC1`, the cell count was 1260 cells and the nuclear translocation activity is -1.5% (inactive).
For `Oc1ccc2ccccc2c1C=Nc1ccccc1`, in that order: 1230 cells and 1.3% (inactive).
For `CCCC(=O)Nc1nc2ccc(NC(=O)c3cccnc3)cc2s1`, in that order: 895 cells and -0.7% (inactive).
The matching figures for `COC(=O)c1cc(N2CCNCC2)nc2ccccc12`: 1220 cells and 1.7% (inactive).
On to `CC(=O)NC(=S)Nc1ccc(NC(=S)NC(=O)c2ccc([N+](=O)[O-])cc2)cc1`, for which the cell count was 1350 cells and the nuclear translocation activity is -0.9% (inactive).
The matching figures for `O=C(NNC(=O)c1cc2c(s1)CCCC2)c1ccccc1`: 547 cells and -1.8% (inactive).
The matching figures for `Cc1ccc(/C=N/NC(=S)Nc2cccc(S(=O)(=O)N(C)C)c2)o1`: 1210 cells and 2.8% (inactive).
As to `CCOc1cccc(-n2nnnc2-c2ccc(OC)cc2)c1`, the cell count is 184 cells and the nuclear translocation activity was 63.9% (active).
On to `CSC1=NCCN1C(=O)Cc1cccc2ccccc12`, for which the cell count is 1340 cells and the nuclear translocation activity is 0.5% (inactive).
For `O=C(NC1CCCCC1)c1cc(C2CC2)on1`, in that order: 1290 cells and -0.2% (inactive).
For `O=C(Nc1cccnc1)c1cc([N+](=O)[O-])ccc1Cl`, in that order: 1370 cells and -0.7% (inactive).
For `COc1ccc(CCN2C(=O)CC(N3CCC(C(N)=O)CC3)C2=O)cc1OC` (centres undefined), the cell count is 1240 cells and the nuclear translocation activity is 0.6% (inactive).
For `CC(C)c1c(O)nc(SCCOc2ccc(Cl)cc2)[nH]c1=O`, in that order: 1310 cells and 0.9% (inactive).
For `COc1ccc(NC(=O)C2CCC(CNc3c(N4CCCCC4)c(=O)c3=O)CC2)c(OC)c1` (centres undefined), in that order: 1350 cells and -0.3% (inactive).
The matching figures for `C/C(=N/NC(=O)CN1CCN(S(=O)(=O)c2ccc(Br)cc2)CC1)c1ccncc1`: 1320 cells and -0.5% (inactive).
For `CC1=NNC(=O)C1CCC(=O)N/N=C(\C)c1ccc(Cl)cc1` (centres undefined), the cell count was 1240 cells and the nuclear translocation activity was 0.6% (inactive).
For `CCN1CCN(c2nc(Nc3cccc(F)c3)nc(N)c2[N+](=O)[O-])CC1`, in that order: 1210 cells and -1.4% (inactive).
`Cc1cc(C(=O)OCC(=O)NCc2ccco2)c(C)n1-c1ccccc1`: the cell count came out at 337 cells and the nuclear translocation activity is 94.1% (active).
Regarding `CN(c1ccccc1)S(=O)(=O)c1ccc(Cl)c(C(=O)OCC(=O)NCc2ccco2)c1`, the cell count turned out to be 1260 cells and the nuclear translocation activity was -0.2% (inactive).
For `CN(NC(=O)c1ccccc1F)c1nc(C(F)(F)F)nc2ccccc12`, in that order: 103 cells and 155% (active).
The matching figures for `Cc1ccc(S(=O)(=O)NC(=O)N2CCCC(C)(C)C2)cc1`: 1150 cells and 0.1% (inactive).
Regarding `CCOCCn1c(-c2ccccc2)nc2ccccc21`, the cell count was 1340 cells and the nuclear translocation activity is -0.7% (inactive).
For `CC12C(=O)N(c3ccccc3)C(=O)C1C(c1ccccc1)N1CCCN12` (centres undefined), in that order: 1080 cells and -5.7% (inactive).
The matching figures for `CC/C=C/C(=O)N1CC2(CC(c3cccc(NC(=O)CC)c3)=NO2)C[C@H]1C(N)=O` (some centres undefined): 1030 cells and 0.6% (inactive).
The matching figures for `Cc1nnc2n1N=C(c1ccc3c(c1)NC(=O)CO3)CS2`: 1300 cells and -0.7% (inactive).
As for `O=C(O)c1ccccc1OCc1ccccc1Cl`, the cell count turned out to be 1320 cells and the nuclear translocation activity was -1.2% (inactive).
For `CSc1ccc(/C=N\NC(=O)COc2ccc(Cl)cc2Br)cc1`, in that order: 812 cells and -1.4% (inactive).
The matching figures for `O=[N+]([O-])c1cccc2ncccc12`: 1340 cells and -0.4% (inactive).
For `Cc1cc(=O)oc2cc(OCCC[n+]3ccccc3)ccc12`, in that order: 1370 cells and -1% (inactive).
As for `Cc1ccc(C(=O)N/C(=C\c2ccco2)C(=O)NC2CCS(=O)(=O)C2)cc1` (centres undefined), the cell count stood at 1360 cells and the nuclear translocation activity was -0.2% (inactive).
In the case of `Cc1cc(=O)oc2cc(OCC3CC(c4ccccc4Cl)=NO3)ccc12` (centres undefined), the cell count is 228 cells and the nuclear translocation activity was 168% (active).
For `Cc1ccccc1-c1nc(C#N)c(NCc2ccco2)o1`, in that order: 1080 cells and -3.1% (inactive).
The matching figures for `CCOC(=O)c1c(NC(=O)NC(C)(C)C)sc2c1CCN(C)C2`: 1280 cells and 0.5% (inactive).
The matching figures for `Cc1ccc(-c2nc3ccccc3[nH]c2=O)cc1`: 1310 cells and 2.5% (inactive).
In the case of `COC(=O)c1ccccc1N=Nc1c(C)[nH][nH]c1=O`, the cell count stood at 1310 cells and the nuclear translocation activity is -1.6% (inactive).
Consider `O=C(O)C(F)(F)C(NCc1ccccc1)c1ccccc1` (centres undefined), for which the cell count was found to be 1280 cells and the nuclear translocation activity was 0% (inactive).
For the compound `CCn1c(=O)c([N+](=O)[O-])c(NCc2ccc3c(c2)OCO3)c2ccccc21`, the cell count is 1360 cells and the nuclear translocation activity is -0.1% (inactive).
The matching figures for `COc1ccc(C(CC(=O)N2CCN(c3ccccc3)CC2)c2c(O)cc(OC)cc2OC)cc1` (centres undefined): 1050 cells and 0.9% (inactive).
For `O=C(Nc1ccc(S(=O)(=O)Nc2nccs2)cc1)c1cccc(S(=O)(=O)N2CCOCC2)c1`, in that order: 1290 cells and 0.8% (inactive).
The matching figures for `CCOC(=O)CSC1=C(C#N)C(c2sccc2C)CC(=O)N1` (centres undefined): 658 cells and 69% (active).
Take `CCc1cccc(CC)c1NC(=S)Nc1ccc2cn[nH]c2c1`: the cell count came to 1270 cells and the nuclear translocation activity is 0.8% (inactive).
For `Cc1ccc(C(=O)NNC(=O)c2cc3cc4ccccc4nc3s2)cc1`, in that order: 719 cells and 80.3% (active).
